UHRF1 binding = UHRF1 methylated DNA binding inhibitors, primary screen, counter-screen for MBD2 inhibitor project, biochemical, TR-FRET, human UHRF1, single concentration; E3 ubiquitin-protein ligase UHRF1 (Homo sapiens), Q96T88; UHRF1 binding to methylated oligo; inhibition, % at 4.4 µM; 370,000 tested, 0.75% active; AID 687016, 2013; in the data active = inhibition above about 21%;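 note: UHRF1 SRA domain binding a hemimethylated CpG hairpin DNA probe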
Target sequence (Q96T88 whole entry, looked up, the tested form may be a part): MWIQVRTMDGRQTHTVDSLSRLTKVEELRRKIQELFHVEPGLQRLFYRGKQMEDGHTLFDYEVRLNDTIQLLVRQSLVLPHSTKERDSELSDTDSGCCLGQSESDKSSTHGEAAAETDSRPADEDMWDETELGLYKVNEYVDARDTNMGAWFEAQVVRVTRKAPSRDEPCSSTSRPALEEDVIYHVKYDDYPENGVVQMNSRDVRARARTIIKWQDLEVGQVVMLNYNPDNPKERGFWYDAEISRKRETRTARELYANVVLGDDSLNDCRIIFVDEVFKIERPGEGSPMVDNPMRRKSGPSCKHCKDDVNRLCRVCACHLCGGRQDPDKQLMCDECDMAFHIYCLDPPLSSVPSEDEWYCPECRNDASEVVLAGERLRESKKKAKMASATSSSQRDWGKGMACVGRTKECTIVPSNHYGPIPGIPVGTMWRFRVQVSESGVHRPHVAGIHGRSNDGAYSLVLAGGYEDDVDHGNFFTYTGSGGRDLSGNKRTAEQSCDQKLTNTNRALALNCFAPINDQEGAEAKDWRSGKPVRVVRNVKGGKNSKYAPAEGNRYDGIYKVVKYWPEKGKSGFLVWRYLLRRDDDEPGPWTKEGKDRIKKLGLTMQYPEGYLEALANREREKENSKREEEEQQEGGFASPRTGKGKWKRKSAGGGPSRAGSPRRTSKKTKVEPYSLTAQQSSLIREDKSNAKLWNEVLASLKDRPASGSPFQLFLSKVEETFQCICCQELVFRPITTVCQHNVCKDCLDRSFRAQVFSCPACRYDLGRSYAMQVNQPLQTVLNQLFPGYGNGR
LEDGF integ inh = blockers of LEDGF/p75-dependent integrase strand transfer – biochemical, TR-FRET, high throughput, primary screen. TR-FRET IN-LEDGF/p75 DNA integration, Eu/Cy5. HIV-1 integrase (with human LEDGF/p75). inhibition, % at 3.7 µM. 370,000 tested, 0.64% active. AID 743269, 2014;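 active = inhibition above the screen-wide mean plus 3 SD, cut at about 13% in these data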;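 note: signal is the Cy5 over europium emission ratio at 671 and 618 nm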
MBD2 DNA inh = inhibitors of MBD2 binding to methylated DNA, primary screen, biochemical, TR-FRET, DNA-binding domain, human | Methyl-CpG-binding domain protein 2 (Homo sapiens), Q9UBB5 | MBD2 binding to methylated oligonucleotide | inhibition, % at 4.4 µM | 370,000 tested, 0.31% active; in the data active = inhibition above about 13%
core dimer inh = inhibitors of HCV core protein dimerization, primary screen, biochemical, TR-FRET, high-throughput | inhibition, % at 5 µM | 300,000 tested, 0.33% active | AID 1899, 2009 | TR-FRET GST/Flag-core106 dimerization, 1536-well;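 active = inhibition above the mean of all tested compounds plus 3 SD, set per screening campaign, cut at about 45% in these data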
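Test system: GST/Flag-tagged HCV core106 proteins; Medium: KF-containing HEPES buffer, pH 7.45, DTT, CHAPS, BSA; Times: compound-protein-antibody incubation 4 h at 22.5 °C; Detection: TR-FRET 671 and 617 nm emission; Benchmarks: wells lacking GST-core106 and wells with excess unlabelled core106.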
TDP2 absorb = human TDP2 enzyme inhibitors, primary screen, biochemical, epi absorbance, recombinant enzyme; Tyrosyl-DNA phosphodiesterase 2 (Homo sapiens), O95551; T5PNP hydrolysis, p-nitrophenol absorbance 415 nm; inhibition, % at 12.8 µM; 370,000 tested, 0.34% active; AID 720702, 2013;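 active = inhibition above the mean of all tested compounds plus 3 SD, set per campaign, cut at about 25% in these data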
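System – recombinant human TDP2 · Quantity – TDP2 enzyme at 120 nM final · Doses – single concentration, 12.8 µM nominal, with 1% DMSO · Incubation – 2 h at 37 °C · Measured by – epi absorbance of p-nitrophenol freed from T5PNP by hydrolysis · Read-out – % inhibition relative to enzyme-containing and enzyme-free wells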
TDP2 inh conf = human TDP2 enzyme inhibitors, retest, confirmation, biochemical, epi absorbance, recombinant enzyme. shares compounds with TDP2 absorb. absorbance read-out. inhibition, % at 12.8 µM. 1,100 tested, 22% active; in the data active = inhibition above about 25%
Each line names hits and unclear results; the compound was inactive in the other large screens (follow-up assays come after a bar, where shown). Hits are enriched below; roughly 1.8% of the tested compounds scored in any of these assays.

Nc1nc(SCC(=O)N2CCN(c3ccccc3)CC2)n[nH]1	none
COc1ccc(OC)c(CCNC(=O)CN2C(=O)CCSc3ccccc32)c1	TDP2 absorb 26 | TDP2 inh conf inactive
CCN1CCN(CC(=O)Nc2cc3c(cc2C(C)=O)OCO3)CC1	TDP2 absorb 26 | TDP2 inh conf inactive
COc1ccc(-c2cc(-c3nnc(SCC(=O)NC4CCCCC4)n3N)[nH]n2)cc1	none (no result: core dimer inh)
O=C(c1cccc(F)c1)N1CCCC(c2nc(-c3cccs3)no2)C1 (configuration not stated)	none (no result: core dimer inh)
Cc1cc2c(c(=O)n1Cc1ccccn1)C(c1ccc3c(c1)OCO3)C(C#N)=C(N)O2 (configuration not stated)	none
CCN1CCN(CC(=O)Nc2ccc(C(C)=O)cc2)CC1	TDP2 absorb 38 | TDP2 inh conf inactive
Cc1cc(Cl)c2oc(C(=O)N3CCN(C(=O)c4ccco4)CC3)c(C)c2c1	TDP2 absorb 31 | TDP2 inh conf inactive
CC(CNC(=O)[C@@H](Cc1ccccc1)NC(=O)[C@H]1O[C@@H](n2cnc3c(=O)[nH]c(N)nc32)[C@H](O)[C@@H]1O)c1ccccc1 (some centres not stated)	none (no result: core dimer inh)
Cc1ccc(/C([O-])=C(/C(=S)NCc2ccccc2)[n+]2cccc(CO)c2)cc1[N+](=O)[O-]	TDP2 absorb 26 (no result: core dimer inh) | TDP2 inh conf inactive
COC(=O)[C@@]12CCCCC3=C1N(CCC3)C(=O)[C@H]2CC(=O)NCc1cccc(C(F)(F)F)c1	none (no result: core dimer inh)
CC1=NN(c2ccccc2)C(=O)C1N=Nc1ccc(N)cc1 (configuration not stated)	TDP2 absorb 29 | TDP2 inh conf inactive
Cc1c(Br)c([N+](=O)[O-])nn1CCCC(=O)N1CCN(c2ccccc2)CC1	none
CN1CCN(CC(=O)Nc2ccc(S(=O)(=O)N(C)C)cc2)CC1	UHRF1 binding 22, TDP2 absorb 33 | TDP2 inh conf inactive
S=C(NCc1cccc(Cl)c1)OC1CCC12CCC(c1ccccc1)CC2 (configuration not stated)	none (no result: core dimer inh)
COC(=O)C/C=C/[C@@H](C)[C@H](NC(=O)OCC(Cl)(Cl)Cl)c1ccc(-c2ccccc2)cc1	none (no result: core dimer inh)
CCOc1ncccc1C(=O)Nc1ccc(F)c(F)c1	none
CC(=O)c1cccc(NC(=O)c2ccccc2N(C)S(=O)(=O)c2ccc(C)cc2)c1	none
CCOC(=O)c1c(C)[nH]c(C)c1S(=O)(=O)N1c2ccccc2CC1C (configuration not stated)	TDP2 absorb 55 | TDP2 inh conf inactive
COc1ccc(-n2c(Cc3cccs3)nnc2SCC(=O)Nc2cccc3ccccc23)cc1	none (no result: core dimer inh)
O=C(Nc1c(-c2ccc3c(c2)OCO3)[nH][nH]c1=O)c1ccccc1	TDP2 absorb 68 (no result: core dimer inh) | TDP2 inh conf 71
CCOC(=O)[C@]12CCCC3=C1N(CCC3)C(=O)[C@@H](CC(=O)NCCC(C)C)C2	none (no result: core dimer inh)
Cn1c(SCC(=O)Nc2ccc3[nH]c(=O)[nH]c3c2)nnc1-c1ccc(F)cc1	TDP2 absorb 29 | TDP2 inh conf inactive
CC(=O)c1ccc(OCc2cc(C(=O)NC(C)Cc3ccccn3)no2)cc1 (configuration not stated)	TDP2 absorb 30 | TDP2 inh conf inactive
CCCOc1ccc(N)cc1N	LEDGF integ inh 38, TDP2 absorb 29 | TDP2 inh conf inactive
CCOc1ccc2c(c1)C(C)=CC(C)(C)N2	TDP2 absorb 26 (no result: core dimer inh) | TDP2 inh conf inactive
CCOC(=O)[C@@]12CCCC=C1N(CCc1ccc(Cl)cc1)C(=O)[C@H]2CC(=O)NCc1ccccc1	none (no result: core dimer inh)
N#Cc1ccc(-c2ccco2)nc1SCc1ccccc1	none
Cc1nc(NC(=O)COc2ccccc2)sc1C(=O)Nc1cccc(Cl)c1	TDP2 absorb 27 | TDP2 inh conf inactive
CC(C)C[C@@H]1COc2cc(Br)ccc2S(=O)(=O)N1Cc1cn(Cc2ccc(Br)cc2)nn1	none (no result: core dimer inh)
COC(=O)[C@]12C[C@H](CC(=O)N3CCN(C(=O)c4ccco4)CC3)C(=O)N(Cc3ccc(Cl)cc3Cl)C1=C[C@H](C1CCCC1)O[C@@H]2C	none (no result: core dimer inh)
COc1cc(C=NN2CCN(C(c3ccccc3)c3ccccc3)CC2)cc(OC)c1OC(C)=O	none (no result: core dimer inh)
CC(C)[C@@H]1NC(=O)[C@H]2C[C@@]3(c4ccccc4)c4ccccc4N[C@H]3N2C1=O	none (no result: core dimer inh)
COc1ccc(CC(=O)N/N=C(/C)CC(=O)N(C)c2ccccc2)cc1	TDP2 absorb 25 | TDP2 inh conf inactive
